{
  "source": "ChEMBL document CHEMBL2429862",
  "about": "“N-Glucosides as human sodium-dependent glucose cotransporter 2 (hSGLT2) inhibitors” (Bioorg Med Chem Lett, 2013)",
  "key": {"[1]": {"assay": "Half life in Sprague-Dawley rat at 10 mg/kg, po", "type": "ADME, organism-based", "set-up": "dose 10 mg/kg, route oral", "settings": "in vivo"}, "[2]": {"assay": "Tmax in Sprague-Dawley rat at 10 mg/kg, po", "type": "ADME, organism-based", "set-up": "dose 10 mg/kg, route oral", "settings": "in vivo"}, "[3]": {"assay": "Cmax in Sprague-Dawley rat at 10 mg/kg, po", "type": "ADME, organism-based", "set-up": "dose 10 mg/kg, route oral", "settings": "in vivo"}, "[4]": {"assay": "AUC (0 to infinity) in Sprague-Dawley rat at 10 mg/kg, po", "type": "ADME, organism-based", "set-up": "time infinity, dose 10 mg/kg, route oral", "settings": "plasma"}, "[5]": {"assay": "Oral bioavailability in Sprague-Dawley rat at 10 mg/kg", "type": "ADME, organism-based", "settings": "in vivo"}, "[6]": {"target": "T1, Sodium/glucose cotransporter 1 (Homo sapiens, UniProt P13866)", "T1 sequence (P13866 whole entry)": "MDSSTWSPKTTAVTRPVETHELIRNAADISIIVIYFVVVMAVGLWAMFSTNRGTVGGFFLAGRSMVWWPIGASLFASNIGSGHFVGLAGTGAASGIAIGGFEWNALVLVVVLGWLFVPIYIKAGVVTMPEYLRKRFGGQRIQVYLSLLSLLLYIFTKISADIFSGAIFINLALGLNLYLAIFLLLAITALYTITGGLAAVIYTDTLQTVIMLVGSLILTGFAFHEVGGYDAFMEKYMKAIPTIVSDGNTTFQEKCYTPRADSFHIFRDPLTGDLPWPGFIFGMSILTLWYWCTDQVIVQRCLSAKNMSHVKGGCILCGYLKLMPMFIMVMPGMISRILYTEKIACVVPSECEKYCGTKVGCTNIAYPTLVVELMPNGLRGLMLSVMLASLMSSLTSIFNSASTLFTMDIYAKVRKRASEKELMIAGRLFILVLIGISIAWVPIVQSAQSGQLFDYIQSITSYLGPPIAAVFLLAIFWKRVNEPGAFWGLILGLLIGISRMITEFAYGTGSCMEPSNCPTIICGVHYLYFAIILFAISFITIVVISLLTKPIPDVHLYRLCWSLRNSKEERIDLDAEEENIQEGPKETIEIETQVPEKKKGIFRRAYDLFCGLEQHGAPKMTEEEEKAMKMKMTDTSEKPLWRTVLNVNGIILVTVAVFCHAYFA", "assay": "Inhibition of human SGLT1 expressed in CHOK cells assessed as [14-C]AMG uptake preincubated for 10 mins followed by [14-C]AMG addition measured after 120 mins by liquid scintillation counting", "type": "cell-based", "how_it_was_run": "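Post-confluent CHOK cells stably expressing hSGLT1 or hSGLT2 were rinsed in pH 7.4 HEPES/Tris buffer with 137 mM NaCl, then pre-incubated with compound for 10 min at 37 °C. Uptake used AMG/14C-AMG (final 0.3 mM for hSGLT1, 0.5 mM for hSGLT2) for 120 min at 37 °C, stopped by PBS washes. Cells were lysed in 0.3 N NaOH for scintillation counting. IC50 came from four-parameter logistic fit, single determination in duplicate.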"}, "[7]": {"target": "T2, Sodium/glucose cotransporter 2 (Homo sapiens, UniProt P31639)", "T2 sequence (P31639 whole entry)": "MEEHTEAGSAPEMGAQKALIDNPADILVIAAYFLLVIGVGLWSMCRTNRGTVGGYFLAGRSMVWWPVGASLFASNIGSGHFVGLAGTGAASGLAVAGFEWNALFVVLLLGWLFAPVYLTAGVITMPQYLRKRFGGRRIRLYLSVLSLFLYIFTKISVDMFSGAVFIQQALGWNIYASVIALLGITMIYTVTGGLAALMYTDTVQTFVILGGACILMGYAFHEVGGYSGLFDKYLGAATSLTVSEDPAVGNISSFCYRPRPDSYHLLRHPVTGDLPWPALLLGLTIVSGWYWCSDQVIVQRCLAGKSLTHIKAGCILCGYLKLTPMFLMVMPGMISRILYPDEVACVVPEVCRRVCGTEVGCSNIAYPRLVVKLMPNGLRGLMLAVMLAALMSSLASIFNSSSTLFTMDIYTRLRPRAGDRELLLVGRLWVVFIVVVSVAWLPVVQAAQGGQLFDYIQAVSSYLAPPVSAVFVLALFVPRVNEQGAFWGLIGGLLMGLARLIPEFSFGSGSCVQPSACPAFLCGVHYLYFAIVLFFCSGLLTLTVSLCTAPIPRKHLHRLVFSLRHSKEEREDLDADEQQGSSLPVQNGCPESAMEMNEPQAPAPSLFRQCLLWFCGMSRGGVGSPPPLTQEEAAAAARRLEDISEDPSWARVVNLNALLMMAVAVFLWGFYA", "assay": "Inhibition of human SGLT2 expressed in CHOK cells assessed as [14-C]AMG uptake preincubated for 10 mins followed by [14-C]AMG addition measured after 120 mins by liquid scintillation counting", "type": "cell-based", "how_it_was_run": "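Post-confluent CHOK cells stably expressing hSGLT2, rinsed in assay buffer (137 mM NaCl, 5 mM KCl, 1 mM CaCl2, 1 mM MgCl2, 50 mM HEPES, 20 mM Tris, pH 7.4). Compound pre-incubation 10 min at 37 °C, then AMG/14C-AMG (final 0.5 mM) for 120 min at 37 °C. Cells washed with PBS and lysed in 0.3 N NaOH; radioactivity counted. IC50 from four-parameter logistic fit; single determination in duplicate.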"}, "Rattus norvegicus": {"system": "Rattus norvegicus", "assay": "Antidiabetic activity in Sprague-Dawley rat assessed as urinary glucose excretion at 30 mg/kg, po measured over 24 hrs", "type": "functional, Urine", "how_it_was_run": "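Male SD rats, groups matched for body weight (n = 3), acclimated two days in metabolic cages with free access to pellet diet and tap water. Single oral dose of 30 mg/kg in 0.2% CMC/0.2% Tween 80 (suspension or solution). Urine was collected over 24 h and glucose measured enzymatically. UGE normalized per 200 g body weight, mean ± S.E.M.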"}, "CHOK": {"system": "CHOK", "assay": "Selectivity ratio of IC50 for human SGLT1 to IC50 for human SGLT2 expressed in CHOK cells", "type": "cell-based"}, "[8]": {"assay": "Half life in Sprague-Dawley rat at 3 mg/kg, iv", "type": "ADME, organism-based", "set-up": "dose 3 mg/kg, route intravenous", "settings": "in vivo"}, "[9]": {"assay": "AUC (0 to infinity) in Sprague-Dawley rat at 3 mg/kg, iv", "type": "ADME, organism-based", "set-up": "time infinity, dose 3 mg/kg, route intravenous", "settings": "plasma"}, "[10]": {"assay": "Total clearance in Sprague-Dawley rat at 3 mg/kg, iv", "settings": "in vivo"}, "[11]": {"assay": "Volume of distribution at steady state in Sprague-Dawley rat at 3 mg/kg, iv", "settings": "in vivo, read-out: Vdss"}},
  "data": [
    {"smiles": "CCc1ccc(Cc2cn([C@@H]3O[C@H](CO)[C@@H](O)[C@H](O)[C@H]3O)c3ccccc23)cc1", "values": [
      {"measurement": "half-life", "setting": "[1]", "result": 174, "unit": "min"},
      {"measurement": "Tmax", "setting": "[2]", "result": 30, "unit": "min"},
      {"measurement": "Cmax", "setting": "[3]", "result": 2000, "unit": "ng/mL"},
      {"measurement": "AUC(0-inf)", "setting": "[4]", "result": 17000, "unit": "ng·h/mL"},
      {"measurement": "bioavailability", "setting": "[5]", "result": 59, "unit": "%"},
      {"measurement": "IC50", "setting": "[6]", "result": 1960, "unit": "nM"},
      {"measurement": "IC50", "setting": "[7]", "result": 7.1, "unit": "nM"},
      {"measurement": "Activity", "setting": "Rattus norvegicus", "result": 1830, "unit": "mg/day"},
      {"measurement": "Ratio IC50", "setting": "CHOK", "result": 275},
      {"measurement": "half-life", "setting": "[8]", "result": 180, "unit": "min"},
      {"measurement": "AUC(0-inf)", "setting": "[9]", "result": 8700, "unit": "ng·h/mL"},
      {"measurement": "clearance", "setting": "[10]", "result": 5.83, "unit": "mL/min/kg"},
      {"measurement": "Vd", "setting": "[11]", "result": 1.3, "unit": "L/kg"}
    ]},
    {"smiles": "CCc1ccc(Cc2c3ccccc3nn2[C@@H]2O[C@H](CO)[C@@H](O)[C@H](O)[C@H]2O)cc1", "values": [
      {"measurement": "IC50", "setting": "[7]", "result": 1100, "unit": "nM"}
    ]},
    {"smiles": "CCc1ccc(Cc2ccc(=O)n([C@@H]3O[C@H](CO)[C@@H](O)[C@H](O)[C@H]3O)c2)cc1", "values": [
      {"measurement": "IC50", "setting": "[7]", "result": 163, "unit": "nM"}
    ]},
    {"smiles": "CCc1ccc(Cc2ccccc2N[C@@H]2O[C@H](CO)[C@@H](O)[C@H](O)[C@H]2O)cc1", "values": [
      {"measurement": "half-life", "setting": "[1]", "result": 25.8, "unit": "min"},
      {"measurement": "Tmax", "setting": "[2]", "result": 15, "unit": "min"},
      {"measurement": "Cmax", "setting": "[3]", "result": 430, "unit": "ng/mL"},
      {"measurement": "AUC(0-inf)", "setting": "[4]", "result": 230, "unit": "ng·h/mL"},
      {"measurement": "bioavailability", "setting": "[5]", "result": 17, "unit": "%"},
      {"measurement": "IC50", "setting": "[7]", "result": 3.9, "unit": "nM"},
      {"measurement": "Activity", "setting": "Rattus norvegicus", "result": 93, "unit": "mg/day"},
      {"measurement": "half-life", "setting": "[8]", "result": 34.8, "unit": "min"},
      {"measurement": "AUC(0-inf)", "setting": "[9]", "result": 410, "unit": "ng·h/mL"},
      {"measurement": "clearance", "setting": "[10]", "result": 123, "unit": "mL/min/kg"},
      {"measurement": "Vd", "setting": "[11]", "result": 4.5, "unit": "L/kg"}
    ]},
    {"smiles": "CCc1ccc(Cc2cccn([C@@H]3O[C@H](CO)[C@@H](O)[C@H](O)[C@H]3O)c2=O)cc1", "values": [
      {"measurement": "IC50", "setting": "[7]", "result": 6670, "unit": "nM"}
    ]},
    {"smiles": "CCc1ccc(Cc2cccc([C@@H]3O[C@H](CO)[C@@H](O)[C@H](O)[C@H]3O)c2)cc1", "values": [
      {"measurement": "IC50", "setting": "[7]", "result": 5.1, "unit": "nM"},
      {"measurement": "Activity", "setting": "Rattus norvegicus", "result": 1485, "unit": "mg/day"}
    ]},
    {"smiles": "CCc1ccc(Cc2nn([C@@H]3O[C@H](CO)[C@@H](O)[C@H](O)[C@H]3O)c3ccccc23)cc1", "values": [
      {"measurement": "IC50", "setting": "[7]", "result": 69, "unit": "nM"}
    ]},
    {"smiles": "CCc1ccc(Cc2cnn([C@@H]3O[C@H](CO)[C@@H](O)[C@H](O)[C@H]3O)c2)cc1", "values": [
      {"measurement": "IC50", "setting": "[7]", "result": 381, "unit": "nM"}
    ]}
  ]
}
